Values after ≈ are worked out from the molar mass of the structure shown. Active and inactive are the calls of the source.
Columns and labels:
Staphylococcus aureus [1] = experiment: Antibacterial activity against glycopeptide-intermediate resistant Staphylococcus aureus HIP 5836 isolate infected New Zealand white rabbit endocarditis model assessed as sterile bacterial vegetation at 10 mg/kg, iv administered every 24 hrs for 2 days; type: functional
Procedure, shortened: (§1)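 After 24 h they were inoculated i.v. through the ear vein with 1 ml of 7 × 10⁵ CFU/ml. Bacteremia was confirmed at 18 h, after which animals were randomized. Human-like kinetics were delivered by computer-controlled pump through a cava catheter for 48 h. Animals were killed 6 drug half-lives later. Aortic vegetations were weighed, homogenized and cultured quantitatively on plates, with broth culture for 1 week. Results are median log₁₀ CFU/g: 2 for broth-only growth, 0 for sterile. Sterility rates were compared by Fisher's exact test.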

Staphylococcus aureus [2] = experiment: Antibacterial activity against glycopeptide-intermediate resistant Staphylococcus aureus ATCC 700788 by microbroth dilution method; type: functional
Procedure, shortened: (§2)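 MIC and MBC were determined by broth microdilution in cation-adjusted Mueller-Hinton broth per CLSI guidelines. S. aureus ATCC 29213 served as the control strain. Strains were stored frozen in skim milk at −80°C and subcultured on 5% sheep blood Columbia agar before each run.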

[3] = AUC in rabbit at 15 mg/kg, iv; type: ADME, organism-based, Oryctolagus cuniculus; parameters: dose 15 mg/kg, route intravenous; details: plasma
Procedure, shortened: (§3)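 Healthy rabbits (n = 5) received telavancin at 15 mg/kg i.v. Blood was drawn through a carotid artery catheter. Plasma telavancin was measured by a validated LC-MS/MS method with a lower limit of quantitation of 0.25 μg/ml. The first-order elimination constant, β-phase half-life and AUC were derived from the concentration-time data.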

Homo sapiens [4] = experiment: Protein binding in human at 7.5 mg/kg, iv administered every 24 hrs; type: ADME, organism-based; parameters: dose 7.5 mg/kg, route intravenous; details: in vivo
Staphylococcus aureus [5] = experiment: Antibacterial activity against glycopeptide-intermediate resistant Staphylococcus aureus HIP 5836 isolate by microbroth dilution method; type: functional; procedure, shortened: as §2
Oryctolagus cuniculus [6] = experiment: Protein binding in rabbit at 10 mg/kg, iv; type: ADME, organism-based; parameters: dose 10 mg/kg, route intravenous; details: in vivo
Oryctolagus cuniculus [7] = experiment: Protein binding in rabbit at 15 mg/kg, iv; type: ADME, organism-based; parameters: dose 15 mg/kg, route intravenous; details: in vivo
Staphylococcus aureus [8] = experiment: Antibacterial activity against glycopeptide-intermediate resistant Staphylococcus aureus HIP 5836 isolate infected New Zealand white rabbit endocarditis model assessed as survival at 10 mg/kg, iv administered every 24 hrs for 2 days; type: functional; procedure, shortened: as §1
[9] = AUC in human at 7.5 mg/kg, iv administered every 24 hrs; type: ADME, organism-based; parameters: dose 7.5 mg/kg, route intravenous; details: plasma
[10] = AUC in rabbit at 7.5 mg/kg, iv administered once daily; type: ADME, organism-based, Oryctolagus cuniculus; parameters: dose 7.5 mg/kg, route intravenous; details: plasma
Procedure, shortened: (§4)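 A computer-controlled pump infused telavancin at precalculated flow rates to reproduce the human 7.5 mg/kg i.v. once-daily serum profile. Plasma levels were measured by validated LC-MS/MS (n = 3 or 5).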

[11] = Terminal half life in rabbit at 15 mg/kg, iv; type: ADME, organism-based, Oryctolagus cuniculus; parameters: dose 15 mg/kg, route intravenous; details: in vivo; procedure, shortened: as §3
Staphylococcus aureus [12] = experiment: Antibacterial activity against glycopeptide-intermediate resistant Staphylococcus aureus HIP 5836 isolate assessed as reduction of bacterial count after 24 hrs by time kill curve study; type: functional
Procedure, shortened: (§5)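 Duplicate time-kill curves followed CLSI criteria with an inoculum of 10⁵ CFU/ml. Viable counts were taken at 0, 4 and 24 h. Bactericidal activity was defined as a ≥3 log₁₀ CFU/ml drop at 24 h versus the starting inoculum.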

[13] = Ratio of AUC in rabbit at 7.5 mg/kg, iv qd to MIC for Staphylococcus aureus ATCC 700788; type: functional
Procedure, shortened: (§6)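 The AUC came from the rabbit infusion simulating human 7.5 mg/kg i.v. once daily. It was divided by each strain's MIC. MICs were determined by CLSI broth microdilution in cation-adjusted Mueller Hinton broth, with S. aureus ATCC 29213 as the control strain.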

Homo sapiens [14] = experiment: Protein binding in human at 10 mg/kg, iv administered every 24 hrs; type: ADME, organism-based; parameters: dose 10 mg/kg, route intravenous; details: in vivo
[15] = Cmax in rabbit at 7.5 mg/kg, iv administered once daily; type: ADME, organism-based, Oryctolagus cuniculus; parameters: dose 7.5 mg/kg, route intravenous; details: in vivo; procedure, shortened: as §4
Staphylococcus aureus [16] = experiment: Antibacterial activity against glycopeptide-intermediate resistant Staphylococcus aureus HIP 5836 isolate infected New Zealand white rabbit endocarditis model assessed as bacterial count per gram of microbial vegetation at 10 mg/kg, iv administered every 24 hrs for 2 days; type: functional; procedure, shortened: as §1
[17] = AUC in human at 10 mg/kg, iv administered every 24 hrs; type: ADME, organism-based; parameters: dose 10 mg/kg, route intravenous; details: plasma
Staphylococcus aureus [18] = experiment: Antibacterial activity against glycopeptide-intermediate resistant Staphylococcus aureus ATCC 700788 infected New Zealand white rabbit endocarditis model assessed as survival at 10 mg/kg, iv administered every 24 hrs for 2 days; type: functional; procedure, shortened: as §1
Staphylococcus aureus [19] = experiment: Antibacterial activity against glycopeptide-intermediate resistant Staphylococcus aureus ATCC 700788 infected New Zealand white rabbit endocarditis model assessed as sterile bacterial vegetation at 10 mg/kg, iv administered every 24 hrs for 2 days; type: functional; procedure, shortened: as §1
[20] = Ratio of AUC in rabbit at 7.5 mg/kg, iv qd to MIC for Staphylococcus aureus HIP 5836 isolate; type: functional; procedure, shortened: as §6
[21] = Cmax in rabbit at 10 mg/kg, iv administered once daily; type: ADME, organism-based, Oryctolagus cuniculus; parameters: dose 10 mg/kg, route intravenous; details: in vivo
Staphylococcus aureus [22] = experiment: Antibacterial activity against glycopeptide-intermediate resistant Staphylococcus aureus ATCC 700788 infected New Zealand white rabbit endocarditis model assessed as bacterial count per gram of microbial vegetation at 10 mg/kg, iv administered every 24 hrs for 2 days; type: functional; procedure, shortened: as §1
Staphylococcus aureus [23] = experiment: Antibacterial activity against glycopeptide-intermediate resistant Staphylococcus aureus ATCC 700788 assessed as reduction of bacterial count after 24 hrs by time kill curve study; type: functional; procedure, shortened: as §5
[24] = Cmax in human at 7.5 mg/kg, iv administered every 24 hrs; type: ADME, organism-based; parameters: dose 7.5 mg/kg, route intravenous; details: in vivo
[25] = Terminal half life in human at 10 mg/kg, iv administered every 24 hrs; type: ADME, organism-based; parameters: dose 10 mg/kg, route intravenous; details: in vivo
[26] = Terminal half life in human at 7.5 mg/kg, iv administered every 24 hrs; type: ADME, organism-based; parameters: dose 7.5 mg/kg, route intravenous; details: in vivo
[27] = Terminal half life in rabbit at 7.5 mg/kg, iv administered once daily; type: ADME, organism-based, Oryctolagus cuniculus; parameters: dose 7.5 mg/kg, route intravenous; details: in vivo; procedure, shortened: as §4
[28] = Ratio of AUC in rabbit at 1 g, iv bid to MIC for Staphylococcus aureus ATCC 700788; type: functional
Procedure, shortened: (§7)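 A computer-controlled pump infused vancomycin to mimic the human 1 g i.v. every-12-h profile. Blood was drawn at 0–6 h after infusion start. Vancomycin was measured by latex-boosted immunoturbidimetry (detection limit 0.8 μg/ml). AUC was divided by the MIC, determined by CLSI broth microdilution in cation-adjusted Mueller-Hinton broth.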

[29] = Terminal half life in rabbit at 1 g, iv administered twice daily; type: ADME, organism-based, Oryctolagus cuniculus; details: in vivo
Procedure, shortened: (§8)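 Rabbits carried a carotid artery catheter for blood sampling and a jugular-to-cava catheter for infusion. A computer-controlled pump delivered the drug to simulate the human profile of 1 g i.v. twice daily. Vancomycin was measured by latex-boosted immunoturbidimetry, detection limit 0.8 μg/ml. Rabbits per group: n = 3 or 5.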

[30] = Ratio of AUC in rabbit at 1 g, iv bid to MIC for Staphylococcus aureus HIP 5836 isolate; type: functional; procedure, shortened: as §7
[31] = AUC in human at 1 g, iv administered every 12 hrs; type: ADME, organism-based; details: plasma
[32] = AUC in rabbit at 1 g, iv administered twice daily; type: ADME, organism-based, Oryctolagus cuniculus; details: plasma; procedure, shortened: as §8
[33] = Cmax in human at 1 g, iv administered every 12 hrs; type: ADME, organism-based; parameters: dose 1 g, route intravenous; details: in vivo
[34] = AUC in rabbit at 25 mg/kg, iv; type: ADME, organism-based, Oryctolagus cuniculus; parameters: dose 25 mg/kg, route intravenous; details: plasma
Procedure, shortened: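 Five healthy rabbits received a 25 mg/kg i.v. dose through a jugular-to-cava catheter. Blood was drawn through a carotid catheter at 0, 0.25, 0.5, 1, 2, 3, 4, 5 and 6 h. Plasma vancomycin was measured by latex-boosted immunoturbidimetry, detection limit 0.8 μg/ml. Elimination rate, half-life and AUC were reported as mean ± variation.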

Staphylococcus aureus [35] = experiment: Antibacterial activity against glycopeptide-intermediate resistant Staphylococcus aureus ATCC 700788 infected New Zealand white rabbit endocarditis model assessed as bacterial count per gram of microbial vegetation at 1 g, iv administered every 12 hrs for 2 days
[36] = Protein binding in human at 1 g, iv administered every 12 hrs; type: ADME, organism-based; details: in vivo, read-out: PB
Staphylococcus aureus [37] = experiment: Antibacterial activity against glycopeptide-intermediate resistant Staphylococcus aureus HIP 5836 isolate infected New Zealand white rabbit endocarditis model assessed as bacterial count per gram of microbial vegetation at 1 g, iv administered every 12 hrs for 2 days
[38] = Terminal half life in human at 1 g, iv administered every 12 hrs; type: ADME, organism-based; details: in vivo
[39] = Cmax in rabbit at 1 g, iv administered twice daily; type: ADME, organism-based, Oryctolagus cuniculus; parameters: dose 1 g, route intravenous; details: in vivo; procedure, shortened: as §8

With `CCCCCCCCCCNCCN[C@@]1(C)C[C@H](O[C@H]2[C@H](Oc3c4cc5cc3Oc3ccc(cc3Cl)[C@@H](O)[C@@H](NC(=O)[C@@H](CC(C)C)NC)C(=O)N[C@@H](CC(N)=O)C(=O)N[C@H]5C(=O)N[C@H]3C(=O)N[C@H](C(=O)N[C@H](C(=O)O)c5cc(O)c(CNCP(=O)(O)O)c(O)c5-c5cc3ccc5O)[C@H](O)c3ccc(c(Cl)c3)O4)O[C@H](CO)[C@@H](O)[C@@H]2O)O[C@@H](C)[C@H]1O` [TELAVANCIN] the Activity (Staphylococcus aureus [1]) was 31%, the MBC (Staphylococcus aureus [2]) was 4 µg/mL (≈ 2.28 µM) and the MIC (Staphylococcus aureus [2]) was 1 µg/mL (≈ 0.57 µM). It also gave an AUC [3] of 270 µg·h/mL, an Activity (Homo sapiens [4]) of 90% and an MBC (Staphylococcus aureus [5]) of 8 µg/mL (≈ 4.56 µM). It also gave an MIC (Staphylococcus aureus [5]) of 4 µg/mL (≈ 2.28 µM), an Activity (Oryctolagus cuniculus [6]) of 90% and an Activity (Oryctolagus cuniculus [7]) of 90%. For the same compound, the Activity (Staphylococcus aureus [8]) was 94%, the AUC at 24 h [9] was 604 µg·h/mL and the AUC [10] was 638 µg·h/mL. For the same compound, the half-life [11] was 1.2 h, the log10CFU/ml (Staphylococcus aureus [12]) was 2 and the RatioAUC/MIC [13] was 638. For the same compound, the Activity (Homo sapiens [14]) was 90%, the Cmax [15] was 90 µg/mL and the log10cfu (Staphylococcus aureus [16]) was 4.4. It also gave an AUC at 24 h [17] of 785 µg·h/mL, an Activity (Staphylococcus aureus [18]) of 94% and an Activity (Staphylococcus aureus [19]) of 37%. The RatioAUC/MIC [20] was 159.5, the Cmax [21] was 114 µg/mL and the log10cfu (Staphylococcus aureus [22]) was 4.6. The log10CFU/ml (Staphylococcus aureus [23]) was 2, the Cmax [24] was 89 µg/mL and the half-life [25] was 7.41 h. For the same compound, the half-life [26] was 6.18 h and the half-life [27] was 4.6 h.
With `CN[C@H](CC(C)C)C(=O)N[C@H]1C(=O)N[C@@H](CC(N)=O)C(=O)N[C@H]2C(=O)N[C@H]3C(=O)N[C@H](C(=O)N[C@H](C(=O)O)c4cc(O)cc(O)c4-c4cc3ccc4O)[C@H](O)c3ccc(c(Cl)c3)Oc3cc2cc(c3O[C@@H]2O[C@H](CO)[C@@H](O)[C@H](O)[C@H]2O[C@H]2C[C@](C)(N)[C@H](O)[C@H](C)O2)Oc2ccc(cc2Cl)[C@H]1O` [VANCOMYCIN] the RatioAUC/MIC [28] was 37.3, the MBC (Staphylococcus aureus [2]) was 128 µg/mL (≈ 88.3 µM) and the MIC (Staphylococcus aureus [2]) was 8 µg/mL (≈ 5.52 µM). It also gave a half-life [29] of 3.8 h, an MBC (Staphylococcus aureus [5]) of 128 µg/mL (≈ 88.3 µM) and an MIC (Staphylococcus aureus [5]) of 8 µg/mL (≈ 5.52 µM). For the same compound, the RatioAUC/MIC [30] was 37.3, the AUC at 12 h [31] was 359 µg·h/mL and the AUC [32] was 299 µg·h/mL. The Activity (Staphylococcus aureus [12]) was “Active”, the Cmax [33] was 52 µg/mL and the AUC [34] was 101 µg·h/mL. It also gave a log10cfu (Staphylococcus aureus [35]) of 6.6, a fraction unbound at 12 h [36] of 0.5 and a log10cfu (Staphylococcus aureus [37]) of 6.7. For the same compound, the half-life [38] was 4.6 h, the Activity (Staphylococcus aureus [23]) was “Active” and the Cmax [39] was 46 µg/mL.

From ChEMBL document CHEMBL1157365, “Efficacy of telavancin in the treatment of experimental endocarditis due to glycopeptide-intermediate Staphylococcus aureus” (Antimicrob Agents Chemother, 2007)
